Columns and labels:
FM3A [1] = assay: In vitro cytotoxicity in mouse mammary tumor FM3A cells; Nontoxic at a 1*10^-4 M concentration.; type: functional, cell-based
Plasmodium falciparum [2] = assay: In vitro antimalarial activity against chloroquine-sensitive Plasmodium falciparum FCR3; Not toxic at 100uM; type: functional, organism-based
FM3A [3] = assay: In vitro cytotoxicity in mouse mammary tumor FM3A cells; type: functional, cell-based
FM3A [4] = assay: Selectivity index as EC50 FM3A /EC50 Plasmodium falciparum; type: functional
Plasmodium falciparum [5] = assay: Antiparasitic activity against Plasmodium falciparum FCR-3
Mus musculus [6] = assay: In vivo antimalarial activity against Plasmodium berghei NK 65 in mice (Mus musculus) at 20 mg/kg/day; type: functional
Summary of the method: (§1)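 Male ICR mice, 5 weeks old, 22-25 g, five per group. Infected iv (tail vein) with 1 × 10⁶ P. berghei NK 65 parasitized erythrocytes in 0.2 mL 0.9% NaCl. Compound in DMSO given ip once daily on days 0-3, first dose 2 h after inoculation. Controls were DMSO-dosed. Day-4 parasitemia counted on Giemsa tail-blood smears (1 × 10⁴ RBCs). Percent suppression relative to controls, mean of five mice.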

Mus musculus [7] = assay: In vivo antimalarial activity against Plasmodium berghei NK 65 in mice (Mus musculus) at 50 mg/kg/day; type: functional; summary of the method: as §1

SMILES: FC(F)(F)c1ccc(C2OOC(c3ccc(C(F)(F)F)cc3)OO2)cc1 (stereo not given)
- EC50 (FM3A [1]): Not toxic
- EC50 (Plasmodium falciparum [2]): Not toxic

SMILES: COc1ccc(C(=O)CCCC2OOC3CCCC(c4ccc(OC)cc4)(OO2)O3)cc1 (stereo not given)
- EC50 (FM3A [3]): 18000 nM
- Selectivity (FM3A [4]): 19
- EC50 (Plasmodium falciparum [5]): 930 nM

SMILES: C[C@@H]1CC[C@H]2[C@@H](C)C(=O)O[C@@H]3O[C@@]4(C)CC[C@@H]1[C@]32OO4 [ARTEMISININ]
- EC50 (FM3A [3]): 10000 nM
- Growth inhibition (Mus musculus [6]): 93%
- Growth inhibition (Mus musculus [7]): 100%
- EC50 (Plasmodium falciparum [5]): 7.8 nM

SMILES: CCCCCCC[C@H]1OO[C@H](CCCCCCC)OO1
- EC50 (FM3A [1]): Not toxic
- Selectivity (FM3A [4]): >67
- EC50 (Plasmodium falciparum [5]): 1500 nM

SMILES: CCCCCCCC1OOC2CCCC(c3ccccc3)(OO1)O2 (stereo not given)
- EC50 (FM3A [3]): 12000 nM
- EC50 (Plasmodium falciparum [5]): 1500 nM

SMILES: c1ccc(C23CCCC(OOC(C4CCCCC4)OO2)O3)cc1 (stereo not given)
- EC50 (FM3A [3]): 10000 nM
- Growth inhibition (Mus musculus [6]): 0%
- Growth inhibition (Mus musculus [7]): 15%
- Selectivity (FM3A [4]): 48
- EC50 (Plasmodium falciparum [5]): 210 nM

SMILES: FC(F)(F)c1ccccc1C1OOC(c2ccccc2C(F)(F)F)OO1 (stereo not given)
- EC50 (FM3A [3]): 3000 nM
- Selectivity (FM3A [4]): 5
- EC50 (Plasmodium falciparum [5]): 600 nM

SMILES: CCC(CC)C1OOC2CCCC(c3ccccc3)(OO1)O2 (stereo not given)
- EC50 (FM3A [3]): 33000 nM
- Growth inhibition (Mus musculus [6]): 15%
- Growth inhibition (Mus musculus [7]): 18%
- Selectivity (FM3A [4]): 65
- EC50 (Plasmodium falciparum [5]): 510 nM

SMILES: CC(C)(C)C1OOC2CCCC(c3ccccc3)(OO1)O2 (stereo not given)
- EC50 (FM3A [3]): 26000 nM
- Selectivity (FM3A [4]): 2
- EC50 (Plasmodium falciparum [5]): 17000 nM

SMILES: C1CCC([C@H]2OO[C@H](C3CCCCC3)OO2)CC1
- EC50 (FM3A [3]): 11000 nM
- Growth inhibition (Mus musculus [6]): 50%
- Growth inhibition (Mus musculus [7]): 96%
- Selectivity (FM3A [4]): 55
- EC50 (Plasmodium falciparum [5]): 200 nM

SMILES: O=C(CCC[C@H]1OO[C@@H](CCCC(=O)c2ccccc2)OO1)c1ccccc1
- EC50 (FM3A [1]): Not toxic
- Selectivity (FM3A [4]): >8
- EC50 (Plasmodium falciparum [5]): 12000 nM

SMILES: O=C(CCCC1OOC2CCCC(c3ccccc3)(OO1)O2)c1ccccc1 (stereo not given)
- EC50 (FM3A [1]): Not toxic
- Selectivity (FM3A [4]): >77
- EC50 (Plasmodium falciparum [5]): 1300 nM

SMILES: Fc1ccc(C2OOC3CCCC(c4ccc(F)cc4)(OO2)O3)cc1 (stereo not given)
- EC50 (FM3A [3]): 9000 nM
- Selectivity (FM3A [4]): 5
- EC50 (Plasmodium falciparum [5]): 1900 nM

SMILES: c1ccc(C[C@H]2OO[C@H](Cc3ccccc3)OO2)cc1
- EC50 (FM3A [1]): Not toxic
- Selectivity (FM3A [4]): >7
- EC50 (Plasmodium falciparum [5]): 14000 nM

SMILES: Fc1ccc(C23CCCC(OOC(c4ccccc4)OO2)O3)cc1 (stereo not given)
- EC50 (FM3A [3]): 8100 nM
- Selectivity (FM3A [4]): 4
- EC50 (Plasmodium falciparum [5]): 2900 nM

SMILES: c1ccc(C2OOC3CCCC(c4ccccc4)(OO2)O3)cc1 (stereo not given)
- EC50 (FM3A [3]): 50000 nM
- Selectivity (FM3A [4]): 36
- EC50 (Plasmodium falciparum [5]): 1400 nM

SMILES: Fc1ccc(C2OOC(c3ccc(F)cc3)OO2)cc1 (stereo not given)
- EC50 (FM3A [1]): Not toxic
- Growth inhibition (Mus musculus [6]): 50%
- Growth inhibition (Mus musculus [7]): 90%
- Selectivity (FM3A [4]): >200
- EC50 (Plasmodium falciparum [5]): 500 nM

SMILES: COc1ccc(C2OOC(c3ccc(OC)cc3)OO2)cc1 (stereo not given)
- EC50 (FM3A [1]): Not toxic
- Selectivity (FM3A [4]): >127
- EC50 (Plasmodium falciparum [5]): 790 nM

SMILES: Fc1ccc(C23CCCC(OOC(C4CCCCC4)OO2)O3)cc1 (stereo not given)
- EC50 (FM3A [3]): 2500 nM
- Selectivity (FM3A [4]): 17
- EC50 (Plasmodium falciparum [5]): 150 nM

SMILES: Fc1ccc(C2OOC3CCCC(c4ccccc4)(OO2)O3)cc1 (stereo not given)
- EC50 (FM3A [3]): 17000 nM
- Selectivity (FM3A [4]): 6
- EC50 (Plasmodium falciparum [5]): 2800 nM

SMILES: O=C(CCC[C@H]1OO[C@H](CCCC(=O)c2ccc(F)cc2)OO1)c1ccc(F)cc1
- EC50 (FM3A [1]): Not toxic
- Growth inhibition (Mus musculus [6]): 0%
- Growth inhibition (Mus musculus [7]): 30%
- Selectivity (FM3A [4]): >169
- EC50 (Plasmodium falciparum [5]): 510 nM

SMILES: c1ccc([C@H]2OO[C@H](c3ccccc3)OO2)cc1
- EC50 (FM3A [1]): Not toxic
- Growth inhibition (Mus musculus [6]): 6%
- Growth inhibition (Mus musculus [7]): 50%
- Selectivity (FM3A [4]): >91
- EC50 (Plasmodium falciparum [5]): 1100 nM

SMILES: O=C(CCCC1OOC2CCCC(c3ccc(F)cc3)(OO1)O2)c1ccc(F)cc1 (stereo not given)
- EC50 (FM3A [1]): Not toxic
- Growth inhibition (Mus musculus [6]): 0%
- Growth inhibition (Mus musculus [7]): 0%
- Selectivity (FM3A [4]): >141
- EC50 (Plasmodium falciparum [5]): 710 nM

SMILES: O=C(CCC[C@H]1OO[C@H](CCCC(=O)c2ccccc2)OO1)c1ccccc1
- EC50 (FM3A [1]): Not toxic
- Growth inhibition (Mus musculus [6]): 30%
- Growth inhibition (Mus musculus [7]): 40%
- Selectivity (FM3A [4]): >250
- EC50 (Plasmodium falciparum [5]): 400 nM

SMILES: COc1ccc(C(=O)CCC[C@H]2OO[C@H](CCCC(=O)c3ccc(OC)cc3)OO2)cc1
- EC50 (FM3A [1]): Not toxic
- Selectivity (FM3A [4]): >5
- EC50 (Plasmodium falciparum [5]): 20000 nM

— ChEMBL document CHEMBL1132298, “Synthesis and antimalarial activity of cyclic peroxides, 1,2,4,5, 7-pentoxocanes and 1,2,4,5-tetroxanes” (J Med Chem, 1999)
